PubChem BioAssay
Activity calls are given as the source filed them.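 How the source made its calls, unless noted: active means viability loss from added drug above about 55%, and viability with drug at most 40%, in both replicates (limit read from the data, passing the limit was not always enough); inconclusive means both conditions met in only one replicate; inactive means neither replicate meets both conditions.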

How the values were obtained:
[1] = reducers of endogenous Her2 protein level, primary screen, SKBR3 breast tumor cells, AlphaScreen, ATP viability (AID 461;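 active means Her2 level under about 52% in both replicate screens, with viability over 70% of control, limit read from the data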;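 on Her2 level: lower value means less Her2 protein in the cells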;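 on viability: percent of carrier control wells set as 100% viability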); details: 18-24 h, measured here: SKBR3 viability, ATP luminescence, at 10 µM
[2] = target: Receptor tyrosine-protein kinase erbB-2 (Homo sapiens) (UniProt P04626); assay: as above; details: 18-24 h, at 10 µM, stronger effect = lower value
[3] = SK-BR-3 cell growth inhibitors, pilot screen, 24 h, human (AID 572;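 active means viability at or below 10% of carrier control in both of two separate runs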;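 further: compound exposure lasted between 18 and 24 h rather than exactly 24 h; 100% = carrier-treated control wells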); details: SK-BR-3 viability, CellTiter-Glo luminescence, at 10 µM, stronger effect = lower value
[4] = HUVEC growth inhibition – cell-based, human, primary screen (AID 575;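 active means viability at or below 30% in both replicate assays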;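 further: 100% = median of untreated cell wells with 0.1% DMSO on each plate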); details: HUVEC proliferation, CellTiter-Glo luminescence, 72 h; at 10 µM; stronger effect = lower value
Procedure, shortened: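 System: primary human umbilical vein endothelial cells; Quantity: 1250 endothelial cells in each well; Buffer or medium: supplemented EBM, 2% fetal bovine serum; Doses: one dose, 10 µM final, 0.1% DMSO; Incubation: 72 h compound incubation; Technique: ATP-based CellTiter-Glo luminescent read; Evaluation: percent of median DMSO-control luminescence; Controls: vehicle and MePR control wells.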

[5] = growth inhibitors of H69AR lung tumor, primary screen, human, duplicate replicates (AID 580;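 active means viability at or under a set limit in both replicates, limit being median viability minus 3 SD, cut at about 48% in these data, passing the limit was not always enough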;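 further: 100% = mean luminescence of untreated wells and 0% = no signal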); details: H69AR lung tumor cells viability, ATP luminescence, 72 h; at 10 µM; stronger effect = lower value
[6] = reversal of MRP1-mediated doxorubicin resistance, pilot screen, H69AR cells, doxorubicin co-treatment (AID 601); details: CellTiter-Glo, 72 h, at 10 µM; for differential viability (reversal): stronger effect = higher value
[7] = 384-well plate pilot, post-Golgi transport modulator project, inhibition of yeast transport mutant growth (AID 636; in the data active means inhibition above about 31%); details: absorbance 615 nm, about 18 h, stronger effect = higher value
[8] = growth suppression of yeast trafficking mutant, preliminary HTS, modulators of trafficking downstream of Golgi apparatus project, 1536-format plate, OD 615 nm (AID 637; in the data active means inhibition above about 30%); details: yeast transport mutant growth, absorbance 615 nm, 18 h; stronger effect = higher value
[9] = H69AR cells + 2 uM doxorubicin, measured here: viability with 2 uM doxorubicin, stronger effect = lower value
[10] = H69AR cells, compound alone cytotoxicity

Sequence of Receptor tyrosine-protein kinase erbB-2 (Homo sapiens) (P04626 whole entry, looked up): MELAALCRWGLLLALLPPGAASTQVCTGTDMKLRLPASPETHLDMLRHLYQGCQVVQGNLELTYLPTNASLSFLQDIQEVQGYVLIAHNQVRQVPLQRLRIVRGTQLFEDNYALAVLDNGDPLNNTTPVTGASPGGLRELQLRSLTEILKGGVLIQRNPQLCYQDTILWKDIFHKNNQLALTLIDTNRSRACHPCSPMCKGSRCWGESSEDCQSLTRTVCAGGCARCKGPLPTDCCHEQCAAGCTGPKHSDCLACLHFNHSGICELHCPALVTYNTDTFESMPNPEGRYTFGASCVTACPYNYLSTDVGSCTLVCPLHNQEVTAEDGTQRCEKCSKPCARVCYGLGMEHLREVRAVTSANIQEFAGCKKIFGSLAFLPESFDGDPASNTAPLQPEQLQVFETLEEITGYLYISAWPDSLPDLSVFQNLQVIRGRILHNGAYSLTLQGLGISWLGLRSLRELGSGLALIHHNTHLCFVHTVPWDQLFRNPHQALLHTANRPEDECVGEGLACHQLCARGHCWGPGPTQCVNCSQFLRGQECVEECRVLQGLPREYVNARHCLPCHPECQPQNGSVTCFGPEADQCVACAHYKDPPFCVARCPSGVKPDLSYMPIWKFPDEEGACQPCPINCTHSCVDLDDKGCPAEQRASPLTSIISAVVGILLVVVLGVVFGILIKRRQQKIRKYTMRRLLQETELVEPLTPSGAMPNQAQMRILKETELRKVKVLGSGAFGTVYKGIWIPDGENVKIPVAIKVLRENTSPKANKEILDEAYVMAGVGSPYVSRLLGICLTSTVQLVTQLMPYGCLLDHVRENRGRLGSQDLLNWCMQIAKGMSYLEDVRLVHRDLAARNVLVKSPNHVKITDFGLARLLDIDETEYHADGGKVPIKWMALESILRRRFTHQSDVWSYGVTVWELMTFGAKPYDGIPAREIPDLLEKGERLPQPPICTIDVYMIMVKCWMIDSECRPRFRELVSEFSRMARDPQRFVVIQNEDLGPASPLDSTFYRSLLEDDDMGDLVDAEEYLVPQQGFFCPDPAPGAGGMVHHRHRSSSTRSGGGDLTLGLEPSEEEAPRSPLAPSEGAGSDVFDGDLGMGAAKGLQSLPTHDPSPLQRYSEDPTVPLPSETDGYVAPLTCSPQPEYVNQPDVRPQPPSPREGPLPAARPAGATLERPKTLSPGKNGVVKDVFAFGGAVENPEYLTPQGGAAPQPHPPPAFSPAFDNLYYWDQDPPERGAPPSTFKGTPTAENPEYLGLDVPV

Structure (SMILES)	viability [1]	Her2 level [2]	viability [3]	viability [4]	viability [5]	differential viability (reversal) ([6]; H69AR cells + 2 uM doxorubicin)	viability [6, 9]	viability [6, 10]	inhibition [7]	inhibition [8]
O=C(NCCO)c1cccc2c1C(=O)c1ccccc1-2	97.5%	95.5% (inactive)	97.5% (inactive)	98.4% (inactive)	101% (inactive)	15.4% (inactive)	85.8%	101%	-6.4% (inactive)	-1.48% (inactive)
CCNCCNC(=O)c1c(O)c2ccccc2n(CC)c1=O	126%	90.5% (inactive)	126% (inactive)	84.7% (inactive)	89.1% (inactive)	4.78% (inactive)	84.3%	89.1%	-4.87% (inactive)	0.81% (inactive)
O=C(Cc1c(O)c2ccccc2[nH]c1=O)NCc1ccc(F)cc1	121%	87.5% (inactive)	121% (inactive)	90.5% (inactive)	91.3% (inactive)	2.8% (inactive)	88.5%	91.3%	-4.87% (inactive)	10% (inactive)
COc1ccc(Cc2nn3c(-c4cc(OC)c(OC)c(OC)c4)nnc3s2)cc1	95%	76.5% (inactive)	95% (inactive)	102% (inactive)	81.6% (inactive)	11.7% (inactive)	69.9%	81.6%	-6.08% (inactive)	5.17% (inactive)
CCOc1nc(SCCOc2ccccc2)nc(N(C)C)n1	96%	115% (inactive)	96% (inactive)	72.4% (inactive)	107% (inactive)	4.17% (inactive)	102%	107%	-1.84% (inactive)	-3.5% (inactive)
Cc1ccc(C(=O)C2COC(=O)C2)cc1 (stereo not given)	109%	80.5% (inactive)	109% (inactive)	95.7% (inactive)	85.3% (inactive)	3.12% (inactive)	82.2%	85.3%	-1.97% (inactive)	-4.84% (inactive)
O=C(Cn1nnc(-c2cccc(C(F)(F)F)c2)n1)NC(=O)NCc1ccco1	89%	102% (inactive)	89% (inactive)	98.3% (inactive)	74.1% (inactive)	-3.41% (inactive)	77.5%	74.1%	-1.05% (inactive)	-1.82% (inactive)
CCOc1cc(S(=O)(=O)NCc2ccccn2)c(C)cc1C	92.5%	84.5% (inactive)	92.5% (inactive)	96.8% (inactive)	100% (inactive)	6.28% (inactive)	94.1%	100%	-5.53% (inactive)	-4.76% (inactive)
Cc1occc1-c1nnc(SCC(=O)N2CCc3ccccc32)o1	98.5%	82.5% (inactive)	98.5% (inactive)	85.8% (inactive)	3.12% (active)	0.62% (inactive)	2.5%	3.12%	-3.01% (inactive)	-3.02% (inactive)
CCOc1ccc(C(=O)N(CN2CCCC2=O)c2ccc(C)cc2)cc1	125%	114% (inactive)	125% (inactive)	116% (inactive)	95.1% (inactive)	7.87% (inactive)	87.2%	95.1%	-6% (inactive)	1.94% (inactive)
Fc1ccccc1-c1nc(-c2ccccc2)no1	85.5%	69% (inactive)	85.5% (inactive)	81.4% (inactive)	111% (inactive)	19.6% (inactive)	90.9%	111%	1.05% (inactive)	-3.87% (inactive)
N#Cc1nc(-c2ccco2)oc1N1CCN(c2cccc(Cl)c2)CC1	87%	85.5% (inactive)	87% (inactive)	90.1% (inactive)	90% (inactive)	-5.21% (inactive)	95.2%	90%	-4.13% (inactive)	4.29% (inactive)
COc1ccc(C(=O)Nc2ccc(C)cn2)c(OC)c1	73.5%	77% (inactive)	73.5% (inactive)	102% (inactive)	85.4% (inactive)	11.2% (inactive)	74.2%	85.4%	-4.19% (inactive)	0.98% (inactive)
O=C(NCc1ccccn1)c1cccs1	97%	80.5% (inactive)	97% (inactive)	92.4% (inactive)	105% (inactive)	11.9% (inactive)	92.8%	105%	-7.43% (inactive)	4.1% (inactive)
COc1cccc(CNc2cccc3cccnc23)c1O	102%	82.5% (inactive)	102% (inactive)	73.5% (inactive)	78.4% (inactive)	-14.6% (inactive)	93%	78.4%	-3.16% (inactive)	-1.97% (inactive)
Cc1ccc(-n2c(=O)[nH]c3c(C(N)=O)nc(CC(C)C)nc32)cc1	105%	106% (inactive)	105% (inactive)	89% (inactive)	72.6% (inactive)	-18.6% (inactive)	91.2%	72.6%	-2.76% (inactive)	5.57% (inactive)
Cc1cc(Oc2ccccc2)nc(-c2ccccc2)n1	100%	112% (inactive)	100% (inactive)	92.7% (inactive)	99.1% (inactive)	7.91% (inactive)	91.2%	99.1%	-1.17% (inactive)	-5.25% (inactive)
CCC(CC)C(=O)Nc1cccc(C(=O)NCc2ccco2)c1	94%	104% (inactive)	94% (inactive)	100% (inactive)	69.1% (inactive)	-20.5% (inactive)	89.6%	69.1%	-3.24% (inactive)	-1.64% (inactive)
C=CCc1cc(C(=O)N2CCCCC2)ccc1O	104%	100% (inactive)	104% (inactive)	88% (inactive)	92.3% (inactive)	-15.2% (inactive)	108%	92.3%	-2.5% (inactive)	8.2% (inactive)
CCC(=O)N1CCN(CCN=CC2=C(O)CC(C)(C)CC2=O)CC1	90.5%	93.5% (inactive)	90.5% (inactive)	79.6% (inactive)	107% (inactive)	11.3% (inactive)	95.2%	107%	-1.6% (inactive)	-6.77% (inactive)
CCOC(=O)c1ccc2nc(NC(NC(C)=O)(C(=O)OC)C(F)(F)F)sc2c1 (stereo not given)	98.5%	88.5% (inactive)	98.5% (inactive)	82.8% (inactive)	98.6% (inactive)	15% (inactive)	83.6%	98.6%	-3.03% (inactive)	-1.82% (inactive)
CCC1(c2ccc(F)cc2)NC(=O)N(CC(=O)c2ccc[nH]2)C1=O (stereo not given)	110%	117% (inactive)	110% (inactive)	99.3% (inactive)	96.6% (inactive)	9.76% (inactive)	86.9%	96.6%	-2.08% (inactive)	-4.83% (inactive)
CC(Sc1nnnn1-c1ccccc1)C(=O)Nc1ccc(Cl)cn1 (stereo not given)	87.5%	89% (inactive)	87.5% (inactive)	73.9% (inactive)	92.7% (inactive)	6.54% (inactive)	86.1%	92.7%	-2.76% (inactive)	5.4% (inactive)
CC1CCN(S(=O)(=O)c2ccc(NC(=O)CSc3nnnn3C)cc2)CC1	94.5%	103% (inactive)	94.5% (inactive)	76.3% (inactive)	101% (inactive)	22% (inactive)	78.7%	101%	-5.92% (inactive)	-3.49% (inactive)
CN1CCc2nc(SCC(=O)Nc3ccc(F)cc3)c(C#N)cc2C1	90.5%	91.5% (inactive)	90.5% (inactive)	94.2% (inactive)	97% (inactive)	-4.23% (inactive)	101%	97%	-5.33% (inactive)	4.1% (inactive)
COc1ccc(Br)cc1CNC(=O)CCc1nc(-c2ccc(C)cc2)no1	101%	77.5% (inactive)	101% (inactive)	87.4% (inactive)	94.2% (inactive)	11.5% (inactive)	82.7%	94.2%	-4.34% (inactive)	-4.67% (inactive)
CCc1nnc2c3cnn(-c4ccccc4)c3ncn12	93.5%	95% (inactive)	93.5% (inactive)	102% (inactive)	110% (inactive)	15.1% (inactive)	94.6%	110%	-3.92% (inactive)	2.38% (inactive)
CC(C)NC(=O)CSc1nnc(-c2ccc(C(C)(C)C)cc2)n1C	95%	82% (inactive)	95% (inactive)	71.5% (inactive)	103% (inactive)	11.6% (inactive)	91.4%	103%	-2.24% (inactive)	-3.65% (inactive)
CCOC(=O)N1CCN(C(=O)CSc2nnc(Cc3ccccc3)o2)CC1	92.5%	102% (inactive)	92.5% (inactive)	76% (inactive)	103% (inactive)	25.7% (inactive)	77.2%	103%	0.27% (inactive)	1.97% (inactive)
